Measurements of several laboratories.
Each line is one published result; the experiments were not run side by side.

Structure (SMILES)	target or system	effect on	method	strain	time	endpoint	value
Nc1ccc(/C=C/C(=O)N2CCc3c(oc4c(-c5ccc(F)cc5)cc(-c5ccc(C(=O)N6CCC(F)(F)CC6)nn5)cc34)C2)cn1	CFPAC-1	cell growth or viability	CCK-8	–	72 h	IC50	> 20 µM
Cc1[nH]c(C(=O)Nc2ccc(C(=O)NCc3n[nH]c(=O)o3)cc2N2CCNCC2)c(Cl)c1Cl.Cl	Enterococcus faecium	microbial growth	broth dilution	ATCC35667	–	MIC	> 32 µg/mL
Cc1ccc(Cn2cc(C(=O)NN)c(=O)c3cc(Oc4ccccc4)ccc32)cc1	Trypanosoma brucei	parasite growth	–	RHODESIENSE	–	EC50	0.5 µM
Cc1cc(C)c(C(N)=O)c(SCC(=O)c2ccc(Cl)cc2Cl)n1	Trypanosoma brucei	parasite growth	resazurin	RHODESIENSE	–	EC50	> 64 µM
Cc1[nH]c(C(=O)Nc2ccc(C(=O)NCC(=O)O)cc2N2CC[C@@H](N)C2)c(Cl)c1Cl.Cl	Enterococcus faecium	microbial growth	broth dilution	ATCC35667	–	MIC	> 32 µg/mL
Cc1cc(C)c(C#N)c(SCC(=O)c2ccccn2)n1	Trypanosoma brucei	parasite growth	resazurin	RHODESIENSE	–	EC50	18 µM
Cc1[nH]c(C(=O)Nc2ccc(C(=O)NCC(=O)O)cc2N2CCNCC2)c(Cl)c1Cl.Cl	Enterococcus faecium	microbial growth	broth dilution	ATCC35667	–	MIC	> 32 µg/mL
C=CC(=O)NC1CCN(c2ncc3ncnc(Nc4ccc(Oc5ccc6c(c5)ncn6C)c(C)c4)c3n2)CC1	DoTc2-4510	cell growth or viability	–	–	–	EC50	5.24 µM
COc1ccnc(SCC(=O)c2ccccc2)c1C#N	Trypanosoma brucei	parasite growth	resazurin	–	–	EC50	> 64 µM
COc1ccc2c(c1)c(=O)c(C(=O)N/N=C/c1ccc([N+](=O)[O-])s1)cn2Cc1ccccc1	Trypanosoma brucei	parasite growth	resazurin	–	72 h	EC50	0.41 µM
Cc1[nH]c(C(=O)Nc2ccc(C(=O)NCC(=O)O)cc2N2CC[C@@H](NC(=O)OC(C)(C)C)C2)c(Cl)c1Cl	Enterococcus faecium	microbial growth	broth dilution	ATCC35667	–	MIC	> 32 µg/mL
O=C(O)c1ccc2c(c1)nc(Nc1cccc(Cl)c1)c1ccncc12	SK-MES-1	cell growth or viability	resazurin	–	48 h	IC50	6.9 µM
Cc1cc(C)c(C#N)c(NCC(=O)c2ccc(F)cc2)n1	Trypanosoma brucei	parasite growth	resazurin	–	–	EC50	> 64 µM
Nc1ccc(/C=C/C(=O)NCc2cc3cc(-c4ccc(C(=O)N5CCC(F)(F)CC5)cc4)cc(-c4ccc(F)cc4)c3o2)cn1	CFPAC-1	cell growth or viability	CCK-8	–	72 h	IC50	> 20 µM
CC(C)(C)OC(=O)N[C@H]1CCN(c2cc(C(=O)NCC(=O)O)ccc2NC(=O)c2cc(Br)c(Br)[nH]2)C1	Enterococcus faecium	microbial growth	broth dilution	ATCC35667	–	MIC	> 32 µg/mL
